Data from article PMC3060995 (Peptides, 2011).

Legend:
[1] = tested on: food intake in freely-feeding rats; experiment: 3-h IV infusion at dark onset, food intake in non-food-deprived rats; format: in vivo, rat (male Sprague-Dawley)
Outline: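 Male Sprague-Dawley rats (350–500 g), housed individually on a 12:12-h light-dark cycle, had ad libitum ground chow. They were jugular-catheterised and tethered to infusion swivels. Each received a single 3-h jugular infusion per day of test compound or vehicle (0.15 M NaCl, 0.1% BSA). Food intake was recorded continuously from bowl weight. Rats with non-patent catheters (Brevital test) were excluded. Analysis used repeated-measures ANOVA with paired t-tests.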

[2] = tested on: food intake in freely-feeding rats; conditions: cited from earlier work
[3] = 15 pmol/kg/min, 3-h IV infusion at dark onset, vs vehicle, 11–15 rats

Substance	effect on food intake [1, 3]	effect on food intake ([1]; 50 pmol/kg/min, 3-h IV infusion at dark onset, vs vehicle, 11–16 rats)	effect on food intake ([1]; 150 pmol/kg/min, 3-h IV infusion at dark onset, vs vehicle, 11–16 rats)	approximate mean effective dose for inhibition of food intake ([2]; 3-h IV infusion at dark onset, rats, previously determined) [pmol/kg/min]	potency in reducing food intake relative to PYY(1–36)-NH2 ([2]; 3-h IV infusion during the early dark period, freely-feeding rats)	reduction of 3-h food intake ([1]; 15 pmol/kg/min, 3-h jugular vein infusion beginning 15 min before dark onset, vs vehicle, 11–16 rats, group means) [%]	inhibition of 3-h food intake ([1]; 50 pmol/kg/min, 3-h jugular vein infusion beginning 15 min before dark onset, vs vehicle, 11–16 rats, group means) [%]	relative anorexigenic potency (comparison between PYY forms) ([1]; 3-h IV infusion at dark onset, rats)
peptide YY(1–36)-amide [PYY(1–36)-NH2]	significantly smaller effect	similarly reduced food in a dose-dependent manner	similarly reduced food in a dose-dependent manner	–	–	–	–	–
peptide YY(3–36)-amide [PYY(3–36)-NH2]	significantly reduced food intake	–	–	~15	an order of magnitude more potent	29	42	more potent than Ser^13(PO3)-PYY(3–36)-NH2
